Assays:
[1] = system: Human alphaherpesvirus 1; assay: Antiviral activity against Herpes simplex virus 1 infected in human skin fibroblasts assessed as inhibition of virus-induced cytopathogenicity; format: functional
[2] = system: Human alphaherpesvirus 1; assay: Antiviral activity against Herpes simplex virus 1 infected in primary rabbit kidney cells assessed as inhibition of virus-induced cytopathogenicity; format: functional
[3] = system: Vesicular stomatitis virus; assay: Antiviral activity against Vesicular stomatitis virus infected in primary rabbit kidney cells assessed as inhibition of virus-induced cytopathogenicity; format: functional
[4] = Dissociation constant, pKa of the compound by spectrophotometric analysis; format: physicochemical
How it was run: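 Determined spectrophotometrically in Teorell-Stenhagen buffers.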

SMILES | ID50 [1] | ID50 [2] | ID50 [3] | pKa [4]
N#Cc1cn([C@@H]2O[C@H](CO)[C@@H](O)[C@H]2O)c(=O)[nH]c1=O | >7 ×10⁻⁴ M | 3.7 ×10⁻⁴ M | >7 ×10⁻⁴ M | –
N#Cc1cn([C@H]2C[C@H](O)[C@@H](CO)O2)c(=O)[nH]c1=O | >7 ×10⁻⁴ M | 1.6 ×10⁻⁴ M | – | 6.8
O=c1[nH]c(=O)n([C@H]2C[C@H](O)[C@@H](CO)O2)cc1Br [BROXURIDINE] | 3.2 ×10⁻⁷ M | 3.2 ×10⁻⁷ M | – | –
O=c1[nH]c(=O)n([C@H]2C[C@H](O)[C@@H](CO)O2)cc1Cl [CHLORODEOXYURIDINE] | 7.6 ×10⁻⁷ M | 7.6 ×10⁻⁷ M | – | –
O=c1[nH]c(=O)n([C@H]2C[C@H](O)[C@@H](CO)O2)cc1F [FLOXURIDINE] | 4 ×10⁻⁷ M | 1.6 ×10⁻⁷ M | – | –
O=c1[nH]c(=O)n([C@H]2C[C@H](O)[C@@H](CO)O2)cc1I [IDOXURIDINE] | 5.7 ×10⁻⁷ M | 5.7 ×10⁻⁷ M | – | 8.2
O=c1[nH]c(=O)n([C@H]2C[C@H](O)[C@@H](CO)O2)cc1C(F)(F)F [TRIFLURIDINE] | 1.3 ×10⁻⁶ M | 6.6 ×10⁻⁷ M | – | –
Nc1ncnc2c1ncn2[C@@H]1O[C@H](CO)[C@@H](O)[C@@H]1O [VIDARABINE] | 3.7 ×10⁻⁵ M | 1.5 ×10⁻⁵ M | – | –
